Results reported in ChEMBL document CHEMBL4014335, “Activation of Phenyl 4-(2-Oxo-3-alkylimidazolidin-1-yl)benzenesulfonates Prodrugs by CYP1A1 as New Antimitotics Targeting Breast Cancer Cells” (J Med Chem, 2017).
The source made the active and inactive calls. The calls are words filed in the database; no cut-off is given here.

Key:
Cytochrome P450 1A1 = target: T1, Cytochrome P450 1A1 (Homo sapiens, UniProt P04798); assay: Inhibition of human supersomes CYP1A1-mediated 7-ethoxyresorufin conversion to fluorescent resorufin preincubated with 7-ethoxyresorufin for 5 mins followed by addition of NADPH regenerating system measured for 15 mins by EROD assay; assay type: ADME
T1 sequence (P04798 whole entry): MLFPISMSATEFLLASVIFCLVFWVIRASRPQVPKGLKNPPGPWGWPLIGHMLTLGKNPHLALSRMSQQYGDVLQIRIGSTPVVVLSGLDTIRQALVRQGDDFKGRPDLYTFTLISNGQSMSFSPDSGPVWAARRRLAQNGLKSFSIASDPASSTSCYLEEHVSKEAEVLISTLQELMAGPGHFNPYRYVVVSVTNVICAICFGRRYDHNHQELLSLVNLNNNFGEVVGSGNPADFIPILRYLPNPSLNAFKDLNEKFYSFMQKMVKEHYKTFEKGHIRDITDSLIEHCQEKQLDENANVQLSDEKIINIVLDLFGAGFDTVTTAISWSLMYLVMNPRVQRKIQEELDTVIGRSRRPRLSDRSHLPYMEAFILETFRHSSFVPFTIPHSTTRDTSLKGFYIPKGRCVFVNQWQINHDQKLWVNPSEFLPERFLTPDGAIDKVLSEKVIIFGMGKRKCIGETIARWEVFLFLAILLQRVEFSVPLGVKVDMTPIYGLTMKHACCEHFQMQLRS
Outline: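 EROD assay with human CYP1A1 supersomes containing reductase, in potassium phosphate buffer. Drug final 32–31 600 nM and 7-ethoxyresorufin 94–3 000 nM, with 0.35% DMSO, preincubated 5 min at 37 °C. Reaction started with NADPH-regenerating system and 0.15 pmol CYP1A1 in 150 µL. Initial velocity taken from 1–5 min; Vmax and Km from Lineweaver-Burk plot.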

MDA-MB-468 [1] = assay: Cell cycle arrest in human MDA-MB-468 cells assessed as accumulation at G2/M phase at 8 nM after 24 hrs by DAPI-staining based FACS analysis (reference value: 19.5%); assay type: functional
SK-BR-3 = assay: Antiproliferative activity against ER/PR deficient and HER2 expressing human SKBR3 cells after 72 hrs by SRB assay; assay type: functional, cell-based; conditions: SK-BR-3, 72 h
Outline: (§1)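 SRB antiproliferative assay (modified NCI protocol). Cells seeded per well (SK-BR-3, MDA-MB-231, T47D, HT-1080, HT-1080 CYP1A1 and empty-vector: 3.0 x 10^3; MDA-MB-468: 5.0 x 10^3; MCF7: 7.5 x 10^3), preincubated 24 h. DMSO-solubilized drug added at 0.75 to 1.0 x 10^5 nM, then 72 h. Fixed with cold 10% TCA, stained with 0.1% sulforhodamine B, absorbance read at 530-565 nm. At least two experiments, triplicate cultures.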

HT-1080 [2] = assay: Antitumor activity against human HT1080 cells implanted in chicken chorioallantoic membrane assessed as tumor growth inhibition at 1 ug/egg, iv administered on day 11 post implantation measured on day 17; assay type: functional
Outline: (§2)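 Chick CAM tumor model using HT-1080 cells (wild-type or stably transfected with CYP1A1 or empty plasmid). Eggs incubated 10 d. On day 11, drug in DMSO (40 mM stock) was diluted in cremophor/EtOH/PBS (6.25/6.25/87.5), DMSO kept below 0.5%, and given iv in 100 µL to 10-12 eggs. Tumors excised on day 17 and wet-weighed. Two independent experiments (20-24 eggs); embryo deaths and toxicity recorded.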

[3] = Selectivity ratio of IC50 for ER/PR/HER2 deficient human MDA-MB-231 cells to IC50 for ER/PR/HER2 expressing human T47D cells; assay type: functional
Outline: (§3)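 Ratio is IC50 in reference line over IC50 in sensitive line. […] Cells in DMEM with 5% calf serum at 37 °C. At least two experiments, triplicate cultures; assay accepted when relative SD < 10%.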

[4] = Selectivity ratio of IC50 for ER/PR/HER2 deficient human MDA-MB-231 cells to IC50 for human MCF7 cells; assay type: functional; outline: as §3
MDA-MB-468 [5] = assay: Antiproliferative activity against ER/PR/HER2 deficient human MDA-MB-468 cells after 72 hrs by SRB assay; assay type: functional, cell-based; conditions: MDA-MB-468, 72 h; outline: as §1
T47D = assay: Antiproliferative activity against ER/PR/HER2 expressing human T47D cells after 72 hrs by SRB assay; assay type: functional, cell-based; outline: as §1
HT-1080 [6] = assay: Antiproliferative activity against human HT1080 cells transfected with pCMV6-AC empty plasmid after 72 hrs by SRB assay; assay type: functional, cell-based; conditions: HT-1080, 72 h; outline: as §1
[7] = Selectivity ratio of IC50 for ER/PR/HER2 deficient human MDA-MB-231 cells to IC50 for ER/PR deficient and HER2 expressing human SKBR3 cells; assay type: functional; outline: as §3
HT-1080 [8] = assay: Antitumor activity against empty plasmid transfected human HT1080 cells implanted in chicken chorioallantoic membrane assessed as tumor growth inhibition at 1 ug/egg, iv administered on day 11 post implantation measured on day 17; assay type: functional; outline: as §2
MCF7 = assay: Antiproliferative activity against human MCF7 cells after 72 hrs by SRB assay; assay type: functional, cell-based; conditions: MCF7, 72 h; outline: as §1
HT-1080 [9] = assay: Selectivity ratio of IC50 for HT1080 cells transfected with pCMV6-AC empty plasmid to IC50 for human HT1080 cells transfected with CYP1A1; assay type: functional
Outline: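 Ratio is IC50 (HT-1080 empty vector) over IC50 (HT-1080 CYP1A1). Both lines stably transfected (pCMV6-AC plasmids) and kept under G418 selection, seeded at 3.0 x 10^3 cells. IC50s from SRB antiproliferative assay.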

[10] = Selectivity ratio of IC50 for ER/PR/HER2 deficient human MDA-MB-231 cells to IC50 for ER/PR/HER2 deficient human MDA-MB-468 cells; assay type: functional; outline: as §3
MDA-MB-231 [11] = assay: Cell cycle arrest in human MDA-MB-231 cells assessed as accumulation at subG1 phase at 8 nM after 24 hrs by DAPI-staining based FACS analysis (reference value: 4.1%); assay type: functional
HT-1080 [12] = assay: Antiproliferative activity against human wild type HT1080 cells after 72 hrs by SRB assay; assay type: functional, cell-based; conditions: HT-1080, 72 h; outline: as §1
MDA-MB-231 [13] = assay: Cell cycle arrest in human MDA-MB-231 cells assessed as accumulation at S phase at 8 nM after 24 hrs by DAPI-staining based FACS analysis (reference value: 9.7%); assay type: functional
MDA-MB-468 [14] = assay: Cell cycle arrest in human MDA-MB-468 cells assessed as accumulation at G0/G1 phase at 8 nM after 24 hrs by DAPI-staining based FACS analysis (reference value: 63.3%); assay type: functional
MDA-MB-231 [15] = assay: Antiproliferative activity against ER/PR/HER2 deficient human MDA-MB-231 cells after 72 hrs by SRB assay; assay type: functional, cell-based; conditions: MDA-MB-231, 72 h; outline: as §1
HT-1080 [16] = assay: Antitumor activity against CYP1A1 transfected human HT1080 cells implanted in chicken chorioallantoic membrane assessed as tumor growth inhibition at 1 ug/egg, iv administered on day 11 post implantation measured on day 17; assay type: functional; outline: as §2
HT-1080 [17] = assay: Antiproliferative activity against human HT1080 cells transfected with CYP1A1 after 72 hrs by SRB assay; assay type: functional, cell-based; conditions: HT-1080, 72 h; outline: as §1
[18] = Stability in human liver microsomes assessed as compound remaining after 60 mins by HPLC-MS analysis
[19] = Selectivity ratio of IC50 for human M21 cells to IC50 for human MCF7 cells; assay type: functional; outline: as §3

| IC50 (SK-BR-3) | IC50 (MDA-MB-468 [5]) | IC50 (T47D) | IC50 (HT-1080 [6]) | IC50 (MCF7) | IC50 (HT-1080 [12]) | IC50 (MDA-MB-231 [15]) | IC50 (HT-1080 [17]) | Structure (SMILES) | TGI (HT-1080 [2]) | Ratio IC50 [3] | Ratio IC50 [4] | Ratio IC50 [7] | TGI (HT-1080 [8]) | Ratio IC50 (HT-1080 [9]) | Ratio IC50 [10] | TGI (HT-1080 [16]) | also measured |
| --- | --- | --- | --- | --- | --- | --- | --- | --- | --- | --- | --- | --- | --- | --- | --- | --- | --- |
| 3.1 nM | 4.6 nM | 6.2 nM | 3.3 nM | 3.1 nM | 3.6 nM | 6.4 nM | 1.7 nM | COc1cc(OS(=O)(=O)c2ccc(N3CCNC3=O)cc2)cc(OC)c1OC | 51% | 1 | 2.1 | 2.1 | 21% | 1.9 | 1.4 | 32% | Ki (Cytochrome P450 1A1): Not Active; Activity (MDA-MB-468 [1]): 74.4%; Activity (MDA-MB-231 [11]): 6.9%; Activity (MDA-MB-231 [13]): 8.9%; Activity (MDA-MB-468 [14]): 10.6% |
| 2 nM | 10 nM | 20 nM | 47000 nM | 5.5 nM | 5500 nM | 6000 nM | 13 nM | CCCCN1CCN(c2ccc(S(=O)(=O)Oc3cc(OC)c(OC)c(OC)c3)cc2)C1=O | 15% | 300 | 1100 | 3000 | inactive | 3600 | 590 | 49% | Ki (Cytochrome P450 1A1; read-out: Ki): 540 nM; remaining at 1 h [18]: 25%; Ratio IC50 [19]: 380 |
